From PMC3372611 (Biochemical Pharmacology, 2012)
Residue numbers refer to the chain shown, from its start. Values joined by “and” are separate entries in the source; they are usually repeats but may differ in a detail not shown here. Equal values may be shown once.

Assays:
[1] = target: T1, PMAT I89M mutant (Homo sapiens, UniProt Q7RTT9, I89M); assay: Inhibition of [3H]MPP+ uptake in I89M-transfected MDCK cells; format: cell-based
T1 sequence (Q7RTT9 1-530 I89M): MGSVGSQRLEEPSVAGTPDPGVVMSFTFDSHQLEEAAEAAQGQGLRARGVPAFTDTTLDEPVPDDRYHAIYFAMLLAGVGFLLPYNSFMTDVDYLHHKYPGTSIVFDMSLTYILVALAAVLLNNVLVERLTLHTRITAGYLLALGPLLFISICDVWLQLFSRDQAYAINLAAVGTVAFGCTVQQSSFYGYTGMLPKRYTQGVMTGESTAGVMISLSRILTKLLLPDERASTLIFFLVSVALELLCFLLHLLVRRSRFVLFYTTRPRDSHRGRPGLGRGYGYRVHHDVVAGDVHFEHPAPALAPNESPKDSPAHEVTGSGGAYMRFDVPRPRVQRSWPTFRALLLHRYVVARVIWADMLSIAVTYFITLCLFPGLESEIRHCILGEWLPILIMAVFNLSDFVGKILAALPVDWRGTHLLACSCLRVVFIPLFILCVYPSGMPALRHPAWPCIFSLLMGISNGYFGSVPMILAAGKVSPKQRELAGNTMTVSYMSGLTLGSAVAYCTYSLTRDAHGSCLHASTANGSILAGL
Outline: (§1)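 Stably transfected MDCK cells (YFP-tagged WT or I89M human PMAT) at confluence were exposed 1 min at 37°C in KRH buffer (pH 7.4) to [3H]MPP+ (1 μM) with or without test compound at various concentrations. Cells were washed in ice-cold KRH, counted by scintillation, and normalized to protein. IC50 came from fitting total uptake to a Hill-type equation with residual baseline. Wells in triplicate; three independent experiments on different passages; mean ± S.D.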

[2] = target: T2, WT PMAT (Homo sapiens, UniProt Q7RTT9); assay: Inhibition of [3H]MPP+ uptake in WT PMAT-transfected MDCK cells; format: cell-based
T2 sequence (Q7RTT9 1-530): T1 sequence (Q7RTT9 1-530 I89M) with M89I
Outline: as §1

[3] = target: T1, PMAT I89M mutant; assay: Concentration-dependent [3H]MPP+ uptake; format: cell-based; conditions: MPP+ as substrate
Outline: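 MDCK cells stably expressing YFP-tagged WT or I89M human PMAT (G418-selected, FACS-sorted) were grown 2–3 days to ~90–100% confluence. Cells were preincubated 15 min in KRH buffer (pH 7.4) at 37°C, then given various [3H]MPP+ concentrations for 1 min at 37°C. Uptake was read by scintillation and normalized to protein. Vector-cell uptake was subtracted, and Km and Vmax came from Michaelis-Menten nonlinear least-squares fits. Wells in triplicate; n=3 passages.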

[4] = target: ENT1; conditions: mammalian ENT1 proteins; cited from earlier work
[5] = test system: ENT2; conditions: ENT2 transporters; cited from earlier work

## OCCN(CCO)c1nc(N2CCCCC2)c2nc(N(CCO)CCO)nc(N3CCCCC3)c2n1 [Dipyridamole, dipyridamole]
[1]
  IC50: 4.6 ± 1.8 µM
[1]; inhibition of MPP+ uptake
  Change in inhibition, I89M vs WT PMAT (in words): no significant changes

## COc1cc(C(=O)OCCCN2CCCN(CCCOC(=O)c3cc(OC)c(OC)c(OC)c3)CC2)cc(OC)c1OC [Dilazep, dilazep]
[2]
  IC50: 16.6 ± 2.1 µM
[1]
  IC50: 6.6 ± 0.5 µM
[1]; inhibition of MPP+ uptake
  Increase in transporter sensitivity to inhibition, I89M vs WT PMAT: 2.5 fold and ~ 2.5 fold

## C[n+]1ccc(-c2ccccc2)cc1 [MPP^+, 1-methyl-4-phenylpyridinium]
[3]
  Decrease in maximal transport velocity (Vmax), I89M vs WT PMAT: 2.7 fold and ~ 2.7 fold
  Decrease in transport efficiency (Vmax/Km), I89M vs WT PMAT: 3.7 fold

## O=[N+]([O-])c1ccc(CSc2ncnc3c2ncn3[C@@H]2O[C@H](CO)[C@@H](O)[C@H]2O)cc1 [NBMPR, nitrobenzylmercaptopurine riboside]
[1]; inhibition of MPP+ uptake
  Change in inhibition, I89M vs WT PMAT (in words): no significant changes
[4]
  Kd: 0.001 to 0.01 µM
[5]
  Concentration at which the transporter becomes sensitive: > 10 µM
